Measured values reported in ChEMBL document CHEMBL2311353, “Synthesis and antiproliferative activities of N-(naphthalen-2-yl)acetamide and N-(substituted phenyl)acetamide bearing quinolin-2(1H)-one and 3,4-dihydroquinolin-2(1H)-one derivatives” (Eur J Med Chem, 2013).

Experiments:
NCI-H661 = assay: Antiproliferative activity against human NCI-H661 cells after 72 hrs by MTT assay; format: functional, cell-based; details: NCI-H661, 72 h
Summary of the method: (§1)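 Log-phase cells were seeded, left overnight, then exposed to a range of compound concentrations for 72 h. MTT at 0.4 mg/mL in MEM was added for 2 h, and formazan was read at 570 nm. GI50 was taken from percent conversion relative to mock-treated controls.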

[1] = Antiproliferative activity against human Hep3B cells after 72 hrs by MTT assay; format: functional, cell-based, Hep 3B2; summary of the method: as §1
A498 = assay: Antiproliferative activity against human A498 cells after 72 hrs by MTT assay; format: functional, cell-based; details: A498, 72 h; summary of the method: as §1
MKN-45 = assay: Antiproliferative activity against human MKN45 cells after 72 hrs by MTT assay; format: functional, cell-based; details: MKN-45, 72 h; summary of the method: as §1
[2] = Antiproliferative activity against human NPC-TW01 cells after 72 hrs by MTT assay; format: functional, cell-based; details: NPC-TW01, 72 h; summary of the method: as §1

Structure (SMILES) | IC50 (NCI-H661) [µM] | IC50 [1] [µM] | IC50 (A498) [µM] | IC50 (MKN-45) [µM] | IC50 [2] [µM]
O=C(COc1ccc2c(c1)NC(=O)CC2)Nc1ccccc1 | 21.8 | 27.2 | 12 | 32.4 | 16
O=C(COc1ccc2c(c1)NC(=O)CC2)Nc1ccc(F)cc1 | 15.3 | 27 | 11.3 | 38.6 | 15.8
COc1ccc(NC(=O)COc2ccc3c(c2)NC(=O)CC3)cc1 | 16.4 | 31.1 | 19.3 | 36.3 | 13.1
O=C(COc1ccc2c(c1)NC(=O)CC2)Nc1ccc(-c2ccccc2)cc1 | 15.4 | 8.1 | 12 | 32.4 | 2.9
O=C(COc1ccc2c(c1)NC(=O)CC2)Nc1ccc2ccccc2c1 | 11.2 | 19.2 | 8.6 | 26.9 | 8.9
